Measurements as given in ChEMBL document CHEMBL1157363, “Inhibition of isolated Mycobacterium tuberculosis fatty acid synthase I by pyrazinamide analogs” (Antimicrob Agents Chemother, 2007).
Active and inactive are the calls of the source. The calls are words filed in the database; no cut-off is given here.

Legend:
[1] = system: Mycobacterium tuberculosis; assay: Inhibition of Mycobacterium tuberculosis fatty acid synthase 1 expressed in Mycobacterium smegmatis mc2 2700 assessed as [2-14C]]malonyl-CoA incorporation into fatty acid at 3000 uM
[2] = system: Mycobacterium tuberculosis; assay: Inhibition of Mycobacterium tuberculosis fatty acid synthase 1 expressed in Mycobacterium smegmatis mc2 2700 assessed as [2-14C]]malonyl-CoA incorporation into fatty acid at 6000 uM
[3] = Inhibition of Mycobacterium tuberculosis fatty acid synthase 1 expressed in Mycobacterium smegmatis mc2 2700 assessed as NADPH oxidation at 100 uM of NADPH by spectrophotometry
Method in brief: (§1)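 Purified Mtb FASI (from M. smegmatis Δfas1 attB::Mtb fas1, ammonium sulfate, DE52, gel filtration), 1–3 μg in 1 ml: 50 μM acetyl-CoA, 40 μM malonyl-CoA, 100 μM NADPH, 5 mM DTT, 400 mM potassium phosphate pH 7.4; inhibitor in DMSO (≤0.05 ml/ml). Linear A340 decrease over 10 min at 37°C; IC50 from Dixon plot x-intercept at 100 μM NADPH.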

[4] = Inhibition of Mycobacterium tuberculosis fatty acid synthase 1 expressed in Mycobacterium smegmatis mc2 2700 assessed as NADPH oxidation using variable concentration of NADPH by spectrophotometry
[5] = system: Mycobacterium tuberculosis; assay: Inhibition of Mycobacterium tuberculosis fatty acid synthase 1 expressed in Mycobacterium smegmatis mc2 2700 assessed as NADPH oxidation by spectrophotometry; method in brief: as §1
[6] = system: Mycobacterium tuberculosis; assay: Inhibition of Mycobacterium tuberculosis fatty acid synthase 1 expressed in Mycobacterium smegmatis mc2 2700 assessed as NADPH oxidation upto 100 mM by spectrophotometry
Method in brief: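 NADPH oxidation by purified Mtb FASI (1–3 μg/ml), 50 μM acetyl-CoA, 40 μM malonyl-CoA, 100 μM NADPH, 5 mM DTT, 400 mM potassium phosphate pH 7.4, 37°C, A340 decrease over 10 min; inhibitor added from DMSO at up to 100 mM, percent inhibition read.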

**Q.** With CCCNC(=O)c1cnc(Cl)cn1 as the compound, how does the inhibition [1] read?
**A.** 6%

**Q.** And the inhibition [2]?
**A.** 37%

**Q.** And the IC50 [3]?
**A.** 8.1 µM

**Q.** With NC(=O)c1cnc(Cl)cn1 as the compound, how does the IC50 [4] read?
**A.** 151 µM

**Q.** What about the Ki [4] of the same compound?
**A.** 55 µM

**Q.** And the inhibition [1]?
**A.** 39%

**Q.** What about the IC50 [3] of the same compound?
**A.** 15.1 µM

**Q.** And the Activity [5]?
**A.** Dose-dependent effect

**Q.** With CCCOC(=O)c1cnc(F)cn1 as the compound, how does the inhibition [2] read?
**A.** 66%

**Q.** What about the IC50 [3] of the same compound?
**A.** 1.5 µM

**Q.** With CC(C)(C)NC(=O)c1cnc(Cl)cn1 as the compound, how does the IC50 [3] read?
**A.** 8.7 µM

**Q.** Which results are given for O=C(O)c1cnccn1?
**A.** inhibition [1]: 6%; inhibition [2]: 37%; Activity [5]: Dose-dependent effect

**Q.** With NC(=O)c1cnccn1 [PYRAZINAMIDE] as the compound, how does the IC50 [4] read?
**A.** 8930 µM

**Q.** And the Ki [4]?
**A.** 2570 µM

**Q.** What about the inhibition [1] of the same compound?
**A.** 6%

**Q.** What about the inhibition [2] of the same compound?
**A.** 37%

**Q.** And the IC50 [3]?
**A.** 8930 µM

**Q.** What about the Activity [5] of the same compound?
**A.** Dose-dependent effect

**Q.** With CC(C)(C)OC(=O)c1cnccn1 as the compound, how does the IC50 [3] read?
**A.** 1360 µM

**Q.** Which IC50 [3] does the source give for CC(C)(C)OC(=O)c1cnc(F)cn1 here?
**A.** 4.3 µM

**Q.** What does the source list for C/C=C/C/C=C/CCC(=O)[C@H]1O[C@H]1C(N)=O?
**A.** Activity [1]: inactive; inhibition [2]: 62%

**Q.** Which inhibition [6] does the source give for NC(=O)c1ccccc1 here?
**A.** 15%

**Q.** With CCCOC(=O)c1cnccn1 as the compound, how does the inhibition [1] read?
**A.** 6%

**Q.** What about the inhibition [2] of the same compound?
**A.** 37%

**Q.** And the IC50 [3]?
**A.** 1720 µM

**Q.** With CC(C)(C)OC(=O)c1cnc(Cl)cn1 as the compound, how does the IC50 [3] read?
**A.** 15.1 µM

**Q.** With CC[C@@H](CO)NCCN[C@@H](CC)CO as the compound, how does the Activity [2] read?
**A.** inactive

**Q.** What does the source list for CCCOC(=O)c1cnc(Cl)cn1?
**A.** inhibition [2]: 66%; IC50 [3]: 5.9 µM
